According to ChEMBL document CHEMBL1157649, “Cytotoxic 2-benzylidene-6-(nitrobenzylidene)cyclohexanones which display substantially greater toxicity for neoplasms than non-malignant cells” (Bioorg Med Chem, 2010):

How the values were obtained:
[1] = Partition coefficient, log P of the compound; type: physicochemical; conditions: octanol/water
[2] = system: HSC-4; assay: Cytotoxicity against human HSC4 cells after 24 hrs; type: functional; conditions: HSC-4, 24 h
Outline: (§1)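 Cells (HGF gingival fibroblasts, HPC pulp cells, HPLF periodontal ligament fibroblasts, HSC-2 and HSC-4 squamous carcinoma, HL-60 promyelocytic leukemia) were exposed to graded concentrations for 24 h, up to a maximum of 400 μM. CC50 is the concentration reducing viable cell number by 50%, taken from dose–response curves. Values are from duplicate determinations differing by less than 5%.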

[3] = system: HSC-2; assay: Selectivity index, ratio of CC50 for human normal cells to CC50 for human HSC2 cells; type: functional
Outline: (§2)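 The index is the average CC50 toward the three normal cell types (HGF, HPC, HPLF) divided by the CC50 toward the indicated malignant line.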

[4] = Cytotoxicity against human HPLF cells after 24 hrs; type: cell-based; conditions: for CC50: hplf, 24 h; for CC50 at 24 h: HPLF cells; outline: as §1
[5] = Cytotoxicity against human HGF cells after 24 hrs; type: cell-based; conditions: for CC50: hgf, 24 h; for CC50 at 24 h: HGF cells; outline: as §1
[6] = Cytotoxicity against human HPC cells after 24 hrs; type: cell-based; conditions: for CC50: hpc, 24 h; for CC50 at 24 h: HPC cells; outline: as §1
[7] = system: HSC-4; assay: Selectivity index, ratio of CC50 for human normal cells to CC50 for human HSC4 cells; type: functional; outline: as §2
[8] = system: Mus musculus; assay: Toxicity in mouse assessed as induction of mortality at 30 to 300 mg/kg, ip; type: organism-based; parameters: dose 30-300 mg/kg, route intraperitoneal; conditions: in vivo
[9] = system: HSC-2; assay: Cytotoxicity against human HSC2 cells after 24 hrs; type: functional; conditions: HSC-2, 24 h; outline: as §1
[10] = system: HL-60; assay: Selectivity index, ratio of CC50 for human normal cells to CC50 for human HL60 cells; type: functional; outline: as §2
[11] = system: HL-60; assay: Cytotoxicity against human HL60 cells after 24 hrs; type: functional; conditions: HL-60, 24 h; outline: as §1
[12] = system: Mus musculus; assay: Neurotoxicity in mouse assessed at 30 to 300 mg/kg, ip after 0.5 hrs; type: toxicity, organism-based; parameters: dose 30-300 mg/kg, route intraperitoneal; conditions: in vivo
Outline: (§3)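 Mice received 30, 100 or 300 mg/kg intraperitoneally and were examined at 0.5 and 4 h for mortality and neurological deficit, following NINDS screening protocols. Results were recorded as the number of mice showing a deficit over the number treated per dose.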

[13] = system: Mus musculus; assay: Neurotoxicity in mouse assessed at 30 to 300 mg/kg, ip after 4 hrs; type: toxicity, organism-based; parameters: dose 30-300 mg/kg, route intraperitoneal; conditions: in vivo; outline: as §3

| SMILES | logP [1] | CC50 [2] [µM] | Selectivity Index [3] | CC50 [4] [µM] | CC50 [5] [µM] | CC50 [6] [µM] | Selectivity Index [7] | Activity [8] | CC50 [9] [µM] | Selectivity Index [10] | CC50 [11] [µM] | Activity [12] | Activity [13] | CC50 at 24 h [4] [µM] | CC50 at 24 h [5] [µM] | CC50 at 24 h [6] [µM] |
| --- | --- | --- | --- | --- | --- | --- | --- | --- | --- | --- | --- | --- | --- | --- | --- | --- |
| Cc1ccc(/C=C2\CCC/C(=C\c3ccc([N+](=O)[O-])cc3)C2=O)cc1 | 5.38 | 13 | >42 | 348 | > 400 | 92 | >22 | Non-toxic | 6.6 | >10 | 27 | – | – | – | – | – |
| O=C1/C(=C/c2ccc(F)cc2)CCC/C1=C\c1cccc([N+](=O)[O-])c1 | 5.07 | 2.5 | – | 36 | 42 | 38 | – | Non-toxic | 2.2 | – | 1 | – | – | – | – | – |
| O=C1/C(=C/c2ccccc2)CCC/C1=C\c1ccc([N+](=O)[O-])cc1 | 4.93 | 9.2 | 53 | 282 | 371 | 123 | 28 | Non-toxic | 4.9 | 13 | 20 | Non-toxic | Non-toxic | – | – | – |
| CN(C)c1ccc(/C=C2\CCC/C(=C\c3ccc([N+](=O)[O-])cc3)C2=O)cc1 | 5.03 | > 400 | – | > 400 | > 400 | > 400 | – | Non-toxic | 11 | – | > 400 | – | – | – | – | – |
| COc1ccc(/C=C2\CCC/C(=C\c3ccc([N+](=O)[O-])cc3)C2=O)c(OC)c1OC | – | > 400 | 1 | > 400 | > 400 | > 400 | 1 | Non-toxic | > 400 | 1 | > 400 | Non-toxic | Non-toxic | – | – | – |
| O=C1/C(=C/c2ccc(F)cc2)CCC/C1=C\c1ccccc1[N+](=O)[O-] | – | 2.2 | – | 67 | 82 | 11 | – | Non-toxic | 2.7 | – | 3 | Non-toxic | Non-toxic | – | – | – |
| COc1ccc(/C=C2\CCC/C(=C\c3ccc([N+](=O)[O-])cc3)C2=O)cc1 | 4.98 | > 400 | 1 | – | – | – | 1 | Non-toxic | > 400 | 1 | > 400 | Non-toxic | Non-toxic | > 400 | > 400 | > 400 |
| O=C1/C(=C/c2ccccc2)CCC/C1=C\c1cccc([N+](=O)[O-])c1 | 4.9 | 2.4 | 5.1 | 18 | 25 | 14 | 7.9 | Non-toxic | 3.7 | 6.3 | 3 | – | – | – | – | – |
| COc1cc(/C=C2\CCC/C(=C\c3ccc([N+](=O)[O-])cc3)C2=O)cc(OC)c1OC | 4.56 | 1.5 | 466 | – | – | – | 236 | Non-toxic | 0.76 | 322 | 1.1 | – | – | 378 | 336 | 347 |
| O=C1/C(=C/c2ccc(Cl)cc2)CCC/C1=C\c1cccc([N+](=O)[O-])c1 | 5.58 | 2.3 | 15 | 38 | 39 | 18 | 14 | – | 2.2 | 10 | 3.2 | – | – | – | – | – |
| O=C1CCCC/C1=C\c1ccccc1[N+](=O)[O-] | – | 29 | 5.2 | 103 | 218 | 117 | 5 | Non-toxic | 28 | 5.4 | 27 | – | – | – | – | – |
| CN(C)c1ccc(/C=C2\CCC/C(=C\c3cccc([N+](=O)[O-])c3)C2=O)cc1 | 5 | 71 | – | > 400 | > 400 | > 400 | – | Non-toxic | 32 | – | 30 | – | – | – | – | – |
| COc1cc(OC)c(/C=C2\CCC/C(=C\c3ccc([N+](=O)[O-])cc3)C2=O)c(OC)c1 | – | > 400 | 1 | > 400 | > 400 | > 400 | 1 | Non-toxic | > 400 | >36 | 11 | Non-toxic | Non-toxic | – | – | – |
| Cc1ccc(/C=C2\CCC/C(=C\c3ccccc3[N+](=O)[O-])C2=O)cc1 | 5.15 | 40 | >36 | > 400 | > 400 | > 400 | >10 | – | 11 | >36 | 11 | – | – | – | – | – |
| O=C1/C(=C/c2ccc(F)cc2)CCC/C1=C\c1ccc([N+](=O)[O-])cc1 | 5.09 | 15 | – | > 400 | 326 | > 400 | – | Non-toxic | 19 | – | 32 | – | – | – | – | – |
| COc1ccc(/C=C2\CCC/C(=C\c3cccc([N+](=O)[O-])c3)C2=O)cc1 | 4.96 | 11 | >55 | 354 | > 400 | 33 | >24 | Non-toxic | 4.8 | >36 | 7.2 | – | – | – | – | – |
| COc1ccc(/C=C2\CCC/C(=C\c3ccccc3[N+](=O)[O-])C2=O)cc1 | 4.76 | 24 | – | 386 | > 400 | > 400 | – | Non-toxic | 11 | – | 26 | Non-toxic | Non-toxic | – | – | – |
| CN(C)c1ccc(/C=C2\CCC/C(=C\c3ccccc3[N+](=O)[O-])C2=O)cc1 | 4.8 | > 400 | 1 | > 400 | > 400 | > 400 | 1 | – | > 400 | 1 | > 400 | – | – | – | – | – |
| O=C1CCCC/C1=C\c1cccc([N+](=O)[O-])c1 | – | 18 | 9.1 | 56 | 74 | 49 | 3.3 | Non-toxic | 6.6 | 10 | 5.8 | – | – | – | – | – |
| COc1cc(OC)c(OC)cc1/C=C1\CCC/C(=C\c2ccc([N+](=O)[O-])cc2)C1=O | – | 250 | >6 | > 400 | > 400 | > 400 | >1.6 | Non-toxic | 67 | 1 | 400 | – | – | – | – | – |
